Data: PMC12391519 (Scientific Reports, 2025)

Columns and labels:
[1] = Total serum TEIC trough concentration by HPLC in patients on TEIC therapy; format: in vivo, human
Outline: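 Trough serum was drawn before dosing (days 3–4 of loading, day 7 onward of maintenance), centrifuged 1,800 g for 15 min at 25 °C and stored at –30 °C. It got primidone internal standard, acetonitrile deproteinisation and 0.1 M HCl/chloroform cleanup. HPLC-UV ran at 215 nm on a C18 column at 35 °C with a 10 mM phosphate pH 3.0/acetonitrile gradient at 1.0 mL/min. Calibrators were in commercial human serum; groups were compared by Mann–Whitney U.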

[2] = Free serum TEIC trough concentration by ultrafiltration followed by HPLC; format: in vivo, human
Outline: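 Trough serum (1 mL) was ultrafiltered through a 30 kDa cutoff filter. The filtrate got primidone internal standard, acetonitrile deproteinisation and 0.1 M HCl/chloroform cleanup, then C18 HPLC-UV at 215 nm; calibrators were in ultrafiltered human serum. Response was […] CRP decrease plus ≥0.3 °C fever reduction for two consecutive days within 96 h. Adverse events were renal or hepatic dysfunction. Groups were compared by Mann–Whitney U.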

[3] = test system: serum albumin; assay: Free TEIC percentage; format: in vitro ADME, human; details: patient serum, HPLC-UV
Outline: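 Free percentage is free/total trough TEIC, both measured by HPLC-UV at 215 nm; free drug was taken after 30 kDa ultrafiltration of serum. Samples were drawn before dosing on days 3–4 (loading: five doses, median 13 mg/kg every 12 h) or from day 7 (maintenance: median 7.8 mg/kg once daily). Relation to albumin was assessed by Spearman rank correlation.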

[4] = Adverse events during TEIC therapy; format: in vivo, human; details: ROC analysis, n = 41
Outline: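 Renal dysfunction was a serum creatinine rise of ≥0.3 mg/dL within 48 h, or ≥1.5-times baseline within seven days, of TEIC administration. Hepatic dysfunction was AST or ALT outside the normal limit of ≤30 IU/L (CTCAE v5.0). ROC analysis used measured free trough TEIC (ultrafiltration, HPLC-UV). The cutoff was the point where sensitivity and specificity, plotted against free concentration, gave the best result.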

[5] = test system: albumin; details: cited from earlier work
[6] = cited from earlier work

Trough total concentration, loading dose period, median ([1]; loading dose period (days 3–4, median dose 13 mg/kg every 12 h), serum, HPLC-UV): 24.3 µg/mL
Trough total concentration, maintenance dose period, median ([1]; maintenance dose period (day 7 onward, median dose 7.8 mg/kg once daily), serum, HPLC-UV): 26.2 µg/mL
Total serum TEIC concentration, patients without effective response, median ([1]; n = 7): 21.1 µg/mL
Total serum TEIC concentration, patients with effective response, median ([1]; n = 17): 24.8 µg/mL
Trough free concentration, loading dose period, median ([2]; loading dose period, ultrafiltration 30 kDa, HPLC-UV, median): 1.50 µg/mL
Trough free concentration, maintenance dose period, median ([2]; maintenance dose period, ultrafiltration 30 kDa, HPLC-UV, median): 1.65 µg/mL
Free serum TEIC concentration, patients without effective response, median ([2]; n = 7, median): 1.26 µg/mL
Free serum TEIC concentration, patients with effective response, median ([2]; n = 17, median): 1.50 µg/mL
Free serum TEIC concentration, single patient with efficacy ([2]; one of the 17 patients who showed efficacy, total serum TEIC < 15 µg/mL): 1.67 µg/mL
Free serum TEIC concentration, single patient with high total concentration ([2]; one patient, total serum TEIC > 40 μg/mL): 1.78 µg/mL
Free teicoplanin percentage, median ([3]; all samples, ultrafiltration 30 kDa, free/total): 6.3%
Free teicoplanin percentage, loading dose period, median ([3]; loading dose period, ultrafiltration): 6.2%
Free teicoplanin percentage, maintenance dose period, median ([3]; maintenance dose period, ultrafiltration): 6.3%
Substance: Teicoplanin
Total serum TEIC concentration, patients with adverse events, median ([1]; n = 7): 36.1 µg/mL
Total serum TEIC concentration, patients without adverse events, median ([1]; n = 34): 30.1 µg/mL
Free serum TEIC concentration, single patient with adverse events ([2]; another patient, total serum TEIC < 40 μg/mL, adverse events noted): 6.31 µg/mL
Free serum TEIC concentration, patients with adverse events, median ([2]; n = 7, median): 2.60 µg/mL
Free serum TEIC concentration, patients without adverse events, median ([2]; n = 34, median): 1.35 µg/mL
Cutoff value of free serum TEIC concentration for occurrence of adverse events [4]: 2.07 µg/mL
nKa (binding sites per albumin molecule × association constant) ([5]; analysis of Yano et al.): 1.78 (g/dL)^−1
Protein-binding rate used by Byrne et al. [5]: 90–95%
Protein-binding rate ([5]; in humans, serum albumin): ≥ 90%
Cutoff of mean free serum TEIC concentration associated with renal dysfunction ([6]; Sugiyama et al.): 4.2 µg/mL
Effective total serum TEIC trough concentrations in clinical settings [6]: 15 to 40 µg/mL
Effective total serum TEIC trough concentrations, complicated infections [6]: 20 to 40 µg/mL
Effective total serum TEIC trough concentrations, uncomplicated infections [6]: 15 to 30 µg/mL
TEIC concentration causing renal dysfunction [6]: > 60 µg/mL
